Test results: PMC4081462 (Molecular diversity, 2014)
Counter-ions that a name gives are not always drawn.

Experiments:
[1] = system: bovine brain tubulin; assay: Inhibition of tubulin assembly; assay type: biochemical; conditions: for IC50: read-out: Inhibition of tubulin assembly IC50 ± SD, 10 µM bovine brain tubulin, 0.4 mM GTP, 30 °C, 20 min
Method in brief: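 10 µM bovine brain tubulin in glutamate buffer was preincubated with varying test compound concentrations at 30 °C, then chilled to 0 °C. 0.4 mM GTP was added and the mixture rewarmed to 30 °C in a recording spectrophotometer. Assembly was followed as turbidity at 350 nm. IC50 is the concentration cutting assembly extent by 50% after 20 min.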

[2] = system: tubulin; assay: Inhibition of [3H]vinblastine binding to tubulin; set-up: species or system bovine; conditions: for Inhibition of binding of [3H]vinblastine, % inhibition ± SD: 10 µM tubulin, 10 µM radiolabeled ligand
Method in brief: (§1)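 Radioligand binding in 0.1 M MES (pH 6.9) with 0.5 mM MgCl2, 10 µM tubulin (1.0 mg/mL), 10 µM radiolabeled ligand and inhibitors at different concentrations. Ligands were mixed before tubulin was added, then incubated 15 min at around 20 °C. Duplicate aliquots were run through Sephadex G-50 superfine syringe columns equilibrated in 0.1 M MES-0.5 mM MgCl2 (pH 6.9). At least two experiments per condition.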

[3] = system: tubulin; assay: Inhibition of [3H]dolastatin 10 binding to tubulin; set-up: species or system bovine; conditions: for Inhibition of binding of [3H]dolastatin 10, % inhibition ± SD: 10 µM tubulin, 10 µM radiolabeled ligand
Method in brief: as §1

[4] = system: tubulin; assay: Inhibition of [3H]halichondrin B binding to tubulin; set-up: species or system bovine; conditions: for Inhibition of binding of [3H]halichondrin B, % inhibition ± SD: 10 µM tubulin, 10 µM radiolabeled ligand
Method in brief: as §1

[5] = system: HeLa; assay: Antiproliferative assay; assay type: cell-based; conditions: Homo sapiens, 72 h, read-out: In vitro cytotoxic activity IC50, HeLa
[6] = system: HT29; assay: Antiproliferative assay; assay type: cell-based; conditions: Homo sapiens, HT-29, 72 h, read-out: In vitro cytotoxic activity IC50, HT29
[7] = system: SEM cells; assay: Antiproliferative assay; assay type: cell-based; conditions: Homo sapiens, B-cell, 72 h, read-out: In vitro cytotoxic activity IC50, SEM
Method in brief: (§2)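 Cells from ATCC. Jurkat and SEM were grown in RPMI-1640, and HeLa and HT-29 in DMEM, each with 115 units/mL penicillin G, 115 µg/mL streptomycin and 10% FBS. 8 × 10³ cells/well were seeded 18 h ahead (37 °C, 5% CO2). The medium was then replaced with test compound at several concentrations (10 mM DMSO stock) for 72 h at 37 °C. MTT read-out was at 560 nm; IC50 is 50% proliferation inhibition.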

[8] = system: Jurkat; assay: Antiproliferative assay; assay type: cell-based; conditions: Homo sapiens, 72 h, read-out: In vitro cytotoxic activity IC50, Jurkat
Method in brief: as §2

[9] = system: HeLa, HT29, SEM, and Jurkat tumor cells; assay: Cytotoxicity on tumor cell panel; assay type: cell-based, human
Method in brief: as §2

| SMILES | Inhibition of tubulin assembly (in words) [1] | IC50 [1] [nM] | Inhibition of the binding of [3H]vinblastine (in words) [2] | Inhibition of binding of [3H]vinblastine, % inhibition ± SD ([2]; inhibitor 5 µM) [%] | Inhibition of binding of [3H]vinblastine, % inhibition ± SD ([2]; inhibitor 20 µM) [%] | Inhibition of the binding of [3H]dolastatin 10 (in words) [3] | Inhibition of binding of [3H]dolastatin 10, % inhibition ± SD ([3]; inhibitor 5 µM) [%] | Inhibition of binding of [3H]dolastatin 10, % inhibition ± SD ([3]; inhibitor 20 µM) [%] | Inhibition of the binding of [3H]halichondrin B (in words) [4] | Inhibition of binding of [3H]halichondrin B, % inhibition ± SD ([4]; inhibitor 5 µM) [%] | Inhibition of binding of [3H]halichondrin B, % inhibition ± SD ([4]; inhibitor 20 µM) [%] | IC50 [5] [nM] | IC50 [6] [nM] | IC50 [7] [nM] | IC50 [8] [nM] | Cytotoxic activity (in words) [9] |
| --- | --- | --- | --- | --- | --- | --- | --- | --- | --- | --- | --- | --- | --- | --- | --- | --- |
| CN[C@H](C(=O)N[C@H](C(=O)N(C)[C@H](/C=C(\C)C(=O)O)C(C)C)C(C)(C)C)C(C)(C)c1cn(C)c2ccccc12 [Compound 1, hemiasterlin] | active | 1300 ± 50 | active | 14 ± 4 | 66 ± 4 | active | 19 ± 7 | 89 ± 1 | active | 38 ± 4 | 92 ± 2 | – | – | – | – | – |
| CN[C@H](C(=O)N[C@H](C(=O)N(C)[C@H](/C=C(\C)C(=O)O)C(C)C)C(C)(C)C)C(C)(C)c1ccccc1 [Compound 2, taltobulin] | active | 1200 ± 10 | active | 29 ± 9 | 60 ± 2 | active | 0 ± 0 | 30 ± 1 | active | 38 ± 6 | 63 ± 1 | 0.2 ± 0.1 | 0.3 ± 0.1 | 0.1 ± 0.05 | 0.2 ± 0.5 | nanomolar IC50 values |
| CN[C@H](C(=O)N[C@H](C(=O)N(C)c1cccc(C(=O)O)c1)C(C)C)C(C)(C)c1ccccc1.O=C(O)C(F)(F)F [Compound 3, 3-((S)-N,3 Dimethyl-2-((S)-3-methyl-2-(methylamino)-3-phenylbutanamido)butanamido) benzoic acid trifluoroacetate] | – | > 20000 | – | – | 2 ± 1 | – | – | 7 ± 3 | – | – | 0 ± 0 | 4700 ± 500 | 1900 ± 500 | > 10000 | 150 ± 20 | – |
| CN[C@H](C(=O)N[C@H](C(=O)N(C)c1cc(C(=O)O)ccc1C)C(C)C)C(C)(C)c1ccccc1.O=C(O)C(F)(F)F [Compound 4, 3-((S)-N,3-Dimethyl-2-((S)-3-methyl-2-(methylamino)-3-phenylbutanamido)butanamido)-4-methylbenzoic acid trifluoroacetate] | – | > 20000 | – | – | 9 ± 1 | – | – | 0 ± 0 | – | – | 3 ± 1 | 5300 ± 600 | 2700 ± 200 | > 10000 | 290 ± 50 | – |
| CN[C@H](C(=O)N[C@H](C(=O)N(C)c1cc(C(=O)O)ccc1OC)C(C)C)C(C)(C)c1ccccc1.O=C(O)C(F)(F)F [Compound 5, 3-((S)-N,3-Dimethyl-2-((S)-3-methyl-2-(methylamino)-3-phenylbutanamido)butanamido)-4-methoxybenzoic acid trifluoroacetate] | – | > 20000 | – | – | 0 ± 0 | – | – | 8 ± 2 | – | – | 0 ± 0 | > 10000 | > 10000 | > 10000 | > 10000 | – |
| CN[C@H](C(=O)N[C@H](C(=O)N(C)[C@H](c1nc(C(=O)O)co1)C(C)C)C(C)C)C(C)(C)c1ccccc1 [Compound 8, 2-((S)-1-((S)-N,3-Dimethyl-2-((S)-3-methyl-2-(methylamino)-3-phenylbutanamido)butanamido)-2-methylpropyl)oxazole-4-carboxylic acid trifluoroacetate] | – | – | – | – | – | – | – | – | – | – | – | > 10000 | > 10000 | > 10000 | > 10000 | – |
